Here are results for 12 molecules from ChEMBL document CHEMBL1150294, “Synthesis of indirubin-N'-glycosides and their anti-proliferative activity against human cancer cell lines” (Bioorg Med Chem, 2008).

Molecules are shown by their SMILES.

The first assay has as its system A-427. Kind of assay: Antiproliferative activity against human A427 cells after 96 hrs by crystal violet assay. Conditions: A-427, 96 h. Type of assay: functional, cell-based. A digest of the protocol:
(§1)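 Adherent lines from DSMZ grown in RPMI 1640 with 10% FCS plus penicillin G/streptomycin. Seeded at 1000 cells/well 24 h before dosing, with an untreated plate fixed at dosing as the time-zero reference. Compounds came from DMSO series, five concentrations at 0.1% final DMSO, eight wells each. Exposure was continuous for 96 h. Cells were glutaraldehyde-fixed, stained with 0.02% crystal violet, dye eluted in 70% ethanol, OD 570 nm. Results are corrected T/C% against time-zero.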
Broadly, the IC50 is the midpoint of a concentration-inhibition curve. Read a high IC50 as weaker potency in that assay. The molecule `C[C@@H]1O[C@H](N2C(=O)/C(=C3\Nc4ccccc4C3=O)c3ccccc32)[C@H](O)[C@H](O)[C@H]1O` came in with a half-maximal inhibitory concentration (IC50) above 12.5 µM.
The same measure, in the same setting: next, `Nc1ncn([C@@H]2O[C@H](CO)[C@@H](O)[C@H]2O)c(=O)n1` [AZACITIDINE]: 0.63 µM.
On the same count and under the same terms, the value for `O=C(O)CCCc1ccc(N(CCCl)CCCl)cc1` [CHLORAMBUCIL] was 9.5 µM; that for `O=C1/C(=C2/C(=O)N([C@@H]3O[C@H](CO)[C@@H](O)[C@H](O)[C@@H]3O)c3ccccc32)Nc2ccccc21` was 5.55 µM; that for `O=C1/C(=C2/C(=O)N([C@@H]3O[C@H](CO)[C@@H](O)[C@H](O)[C@H]3O)c3ccccc32)Nc2ccccc21` was 11.8 µM.
Take `O=C1/C(=C2/C(=O)N([C@@H]3O[C@H](CO)[C@H](O)[C@H](O)[C@H]3O)c3ccccc32)Nc2ccccc21`: the IC50 is 13.2 µM.
Consider `C[C@@H]1O[C@@H](N2C(=O)/C(=C3\Nc4ccccc4C3=O)c3ccccc32)[C@H](O)[C@H](O)[C@H]1O`, for which the IC50 was above 25 µM.
`COc1cc([C@@H]2c3cc4c(cc3[C@@H](O[C@@H]3O[C@@H]5CO[C@@H](C)O[C@H]5[C@H](O)[C@H]3O)[C@H]3COC(=O)[C@H]23)OCO4)cc(OC)c1O` [ETOPOSIDE] showed a concentration for half-maximal inhibition (IC50) of 0.13 µM.

In another assay the test system is MCF7. In words: Antiproliferative activity against human MCF7 cells after 96 hrs by crystal violet assay. In kind it is functional, cell-based. Conditions: MCF7, 96 h. The method, boiled down:
as §1
The molecule `C[C@@H]1O[C@@H](N2C(=O)/C(=C3\Nc4ccc(Cl)cc4C3=O)c3ccccc32)[C@H](O)[C@H](O)[C@H]1O` displayed an IC50 of 6.96 µM.
For the molecule `C[C@@H]1O[C@H](N2C(=O)/C(=C3\Nc4ccccc4C3=O)c3ccccc32)[C@H](O)[C@H](O)[C@H]1O`, the midpoint of inhibition, the IC50, lay at 0.76 µM.
`Nc1ncn([C@@H]2O[C@H](CO)[C@@H](O)[C@H]2O)c(=O)n1` [AZACITIDINE] came in with a concentration for half-maximal inhibition (IC50) of 6.78 µM.
Still for that read-out and setting: next, `O=C(O)CCCc1ccc(N(CCCl)CCCl)cc1` [CHLORAMBUCIL]: 18.4 µM; `O=C1/C(=C2/C(=O)N([C@@H]3O[C@H](CO)[C@@H](O)[C@H](O)[C@@H]3O)c3ccccc32)Nc2ccccc21`: 4.22 µM; `C[C@@H]1O[C@H](N2C(=O)/C(=C3\Nc4ccccc4\C3=N/O)c3ccccc32)[C@H](O)[C@H](O)[C@H]1O`: 17 µM.
As for `O=C1/C(=C2/C(=O)N([C@@H]3O[C@H](CO)[C@@H](O)[C@H](O)[C@H]3O)c3ccccc32)Nc2ccccc21`, inhibition was half-maximal at 15.7 µM (IC50).
`O=C1/C(=C2/C(=O)N([C@@H]3O[C@H](CO)[C@H](O)[C@H](O)[C@H]3O)c3ccccc32)Nc2ccccc21` showed an IC50 of 25.8 µM.
Still for that read-out and setting: next, `C[C@@H]1O[C@@H](N2C(=O)/C(=C3\Nc4ccccc4C3=O)c3ccccc32)[C@H](O)[C@H](O)[C@H]1O`: 0.67 µM; `COc1cc([C@@H]2c3cc4c(cc3[C@@H](O[C@@H]3O[C@@H]5CO[C@@H](C)O[C@H]5[C@H](O)[C@H]3O)[C@H]3COC(=O)[C@H]23)OCO4)cc(OC)c1O` [ETOPOSIDE]: 0.5 µM.
`Cc1cc(C)c2c(c1)N([C@H]1O[C@@H](C)[C@H](O)[C@@H](O)[C@H]1O)C(=O)/C2=C1\Nc2ccccc2C1=O`: it took 6.16 µM to reach half-maximal inhibition (IC50).
As to `C[C@@H]1O[C@H](N2C(=O)/C(=C3\Nc4ccc(Cl)cc4C3=O)c3ccccc32)[C@H](O)[C@H](O)[C@H]1O`, half-maximal inhibition (IC50) required 7.98 µM.

Tested on in the next assay: not listed separately
Kind of assay: Growth inhibition of human KYSE70 cells at 12.5 uM after 96 hrs by crystal violet assay. Conditions: KYSE-70, 96 h. In kind it is functional. A digest of the protocol:
as §1
By inhibition is commonly meant the drop in the measured response relative to a control, in per cent. A higher inhibition goes with a strong effect. In the case of `C[C@@H]1O[C@@H](N2C(=O)/C(=C3\Nc4ccccc4C3=O)c3ccccc32)[C@H](O)[C@H](O)[C@H]1O`, the inhibition at 12.5 µM is below 20%.
For `Cc1cc(C)c2c(c1)N([C@H]1O[C@@H](C)[C@H](O)[C@@H](O)[C@H]1O)C(=O)/C2=C1\Nc2ccccc2C1=O`, the inhibition at 12.5 µM was below 20%.

A further assay has as its system 5637. Kind of assay: Growth inhibition of human 5637 cells at 12.5 uM after 96 hrs by crystal violet assay. Type of assay: functional. The conditions noted are these: Homo sapiens, 5637, 96 h. The method, boiled down: as §1
For the molecule `C[C@@H]1O[C@@H](N2C(=O)/C(=C3\Nc4ccccc4C3=O)c3ccccc32)[C@H](O)[C@H](O)[C@H]1O`, the inhibition at 12.5 µM was below 20%.
Regarding `Cc1cc(C)c2c(c1)N([C@H]1O[C@@H](C)[C@H](O)[C@@H](O)[C@H]1O)C(=O)/C2=C1\Nc2ccccc2C1=O`, the inhibition at 12.5 µM is below 20%.

For another assay, the system named is 5637. In words: Antiproliferative activity against human 5637 cells after 96 hrs by crystal violet assay. In kind it is functional, cell-based. Conditions: Homo sapiens, 5637, 96 h. A digest of the protocol: as §1
Consider `C[C@@H]1O[C@@H](N2C(=O)/C(=C3\Nc4ccc(Cl)cc4C3=O)c3ccccc32)[C@H](O)[C@H](O)[C@H]1O`, for which the IC50 amounted to 12.9 µM. That is a double-digit micromolar value.
`C[C@@H]1O[C@H](N2C(=O)/C(=C3\Nc4ccccc4C3=O)c3ccccc32)[C@H](O)[C@H](O)[C@H]1O` returned an IC50 above 12.5 µM.
On the same count and under the same terms, next, `Nc1ncn([C@@H]2O[C@H](CO)[C@@H](O)[C@H]2O)c(=O)n1` [AZACITIDINE]: 1.73 µM; `O=C(O)CCCc1ccc(N(CCCl)CCCl)cc1` [CHLORAMBUCIL]: 6.55 µM; `O=C1/C(=C2/C(=O)N([C@@H]3O[C@H](CO)[C@@H](O)[C@H](O)[C@@H]3O)c3ccccc32)Nc2ccccc21`: 10.6 µM.
The molecule `C[C@@H]1O[C@H](N2C(=O)/C(=C3\Nc4ccccc4\C3=N/O)c3ccccc32)[C@H](O)[C@H](O)[C@H]1O` returned an IC50 of 15.5 µM.
The molecule `O=C1/C(=C2/C(=O)N([C@@H]3O[C@H](CO)[C@@H](O)[C@H](O)[C@H]3O)c3ccccc32)Nc2ccccc21` showed an IC50 of 14.4 µM.
Same read-out and setting: next, `O=C1/C(=C2/C(=O)N([C@@H]3O[C@H](CO)[C@H](O)[C@H](O)[C@H]3O)c3ccccc32)Nc2ccccc21`: 24.9 µM; `C[C@@H]1O[C@@H](N2C(=O)/C(=C3\Nc4ccccc4C3=O)c3ccccc32)[C@H](O)[C@H](O)[C@H]1O`: above 25 µM.
Same read-out and setting: next, `COc1cc([C@@H]2c3cc4c(cc3[C@@H](O[C@@H]3O[C@@H]5CO[C@@H](C)O[C@H]5[C@H](O)[C@H]3O)[C@H]3COC(=O)[C@H]23)OCO4)cc(OC)c1O` [ETOPOSIDE]: 0.54 µM; `Cc1cc(C)c2c(c1)N([C@H]1O[C@@H](C)[C@H](O)[C@@H](O)[C@H]1O)C(=O)/C2=C1\Nc2ccccc2C1=O`: above 12.5 µM; `C[C@@H]1O[C@H](N2C(=O)/C(=C3\Nc4ccc(Cl)cc4C3=O)c3ccccc32)[C@H](O)[C@H](O)[C@H]1O`: 8.23 µM.

Tested on in the next assay: not listed separately
Kind of assay: Antiproliferative activity against human KYSE70 cells after 96 hrs by crystal violet assay. Type of assay: functional, cell-based. Conditions: KYSE-70, 96 h. A digest of the protocol: as §1
`C[C@@H]1O[C@@H](N2C(=O)/C(=C3\Nc4ccc(Cl)cc4C3=O)c3ccccc32)[C@H](O)[C@H](O)[C@H]1O`: the concentration for half-maximal inhibition (IC50) stood at 15.3 µM.
On the same count and under the same terms, next, `C[C@@H]1O[C@H](N2C(=O)/C(=C3\Nc4ccccc4C3=O)c3ccccc32)[C@H](O)[C@H](O)[C@H]1O`: above 12.5 µM; `Nc1ncn([C@@H]2O[C@H](CO)[C@@H](O)[C@H]2O)c(=O)n1` [AZACITIDINE]: 1.59 µM.
On the same count and under the same terms, the value for `O=C(O)CCCc1ccc(N(CCCl)CCCl)cc1` [CHLORAMBUCIL] was 38.4 µM; that for `O=C1/C(=C2/C(=O)N([C@@H]3O[C@H](CO)[C@@H](O)[C@H](O)[C@@H]3O)c3ccccc32)Nc2ccccc21` was 11.8 µM; that for `C[C@@H]1O[C@H](N2C(=O)/C(=C3\Nc4ccccc4\C3=N/O)c3ccccc32)[C@H](O)[C@H](O)[C@H]1O` was 15.4 µM.
`O=C1/C(=C2/C(=O)N([C@@H]3O[C@H](CO)[C@@H](O)[C@H](O)[C@H]3O)c3ccccc32)Nc2ccccc21`: the IC50 is 28.9 µM.
Consider `O=C1/C(=C2/C(=O)N([C@@H]3O[C@H](CO)[C@H](O)[C@H](O)[C@H]3O)c3ccccc32)Nc2ccccc21`, for which half-maximal inhibition (IC50) was put at 41.5 µM. This IC50 and that of the molecule before are within 1.5-fold of each other.
For the molecule `C[C@@H]1O[C@@H](N2C(=O)/C(=C3\Nc4ccccc4C3=O)c3ccccc32)[C@H](O)[C@H](O)[C@H]1O`, the IC50 is above 25 µM.
Molecule `COc1cc([C@@H]2c3cc4c(cc3[C@@H](O[C@@H]3O[C@@H]5CO[C@@H](C)O[C@H]5[C@H](O)[C@H]3O)[C@H]3COC(=O)[C@H]23)OCO4)cc(OC)c1O` [ETOPOSIDE] showed a half-maximal inhibitory concentration (IC50) of 0.94 µM.
Still for that read-out and setting: next, `Cc1cc(C)c2c(c1)N([C@H]1O[C@@H](C)[C@H](O)[C@@H](O)[C@H]1O)C(=O)/C2=C1\Nc2ccccc2C1=O`: above 12.5 µM.
As to `C[C@@H]1O[C@H](N2C(=O)/C(=C3\Nc4ccc(Cl)cc4C3=O)c3ccccc32)[C@H](O)[C@H](O)[C@H]1O`, it took 5.94 µM to reach half-maximal inhibition (IC50).
